From ChEMBL document CHEMBL2062456, “Green synthesis and anti-infective activities of fluorinated pyrazoline derivatives” (2012)
Values after ≈ are worked out from the molar mass of the structure shown.

Assays:
Assay type in all cases: functional
Candida albicans = test: Antifungal activity against Candida albicans MTCC 227
Aspergillus niger = test: Antifungal activity against Aspergillus niger MTCC 282
Streptococcus pyogenes = test: Antibacterial activity against Streptococcus pyogenes MTCC 442
Escherichia coli = test: Antibacterial activity against Escherichia coli MTCC 443
Aspergillus clavatus = test: Antifungal activity against Aspergillus clavatus MTCC 1323
[1] = test system: Mycobacterium tuberculosis; test: Antitubercular activity against Mycobacterium tuberculosis H37Rv by Lowenstein-Jensen slope method
Procedure, shortened: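 Lowenstein–Jensen medium used both to grow the strain and to dilute test drugs. Inoculum adjusted to 1 mg/mL. Compounds were made as 2 mg/mL stocks and diluted with 1% DMSO. Primary screen at 500, 250 and 125; actives were retested at 100 down to 1.5625 (twofold series). MIC is the minimum concentration inhibiting 99% of growth. Vehicle and reference controls were included, and tests were run in duplicate.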

Staphylococcus aureus = test: Antibacterial activity against Staphylococcus aureus MTCC 96
Bacillus subtilis = test: Antibacterial activity against Bacillus subtilis MTCC 441

Row | Compound | MIC99 (Candida albicans) [µg/mL] | MIC99 (Aspergillus niger) [µg/mL] | MIC99 (Streptococcus pyogenes) [µg/mL] | MIC99 (Escherichia coli) [µg/mL] | MIC99 (Aspergillus clavatus) [µg/mL] | MIC99 [1] [µg/mL] | MIC99 (Staphylococcus aureus) [µg/mL] | MIC99 (Bacillus subtilis) [µg/mL]
1 | Fc1ccc(-c2nn(-c3ccccc3)cc2C2=NNC(c3ccc(Br)cc3)C2)cc1 (configuration not stated) | 10 (≈ 21.7 µM) | 10 (≈ 21.7 µM) | 10 (≈ 21.7 µM) | 6.25 (≈ 13.5 µM) | 10 (≈ 21.7 µM) | 50 (≈ 108 µM) | 6.25 (≈ 13.5 µM) | 10 (≈ 21.7 µM)
2 | CCn1cc(C(=O)O)c(=O)c2cc(F)c(N3CCNCC3)cc21 [NORFLOXACIN] |  |  | 10 (≈ 31.3 µM) | 10 (≈ 31.3 µM) |  |  | 10 (≈ 31.3 µM) | 10 (≈ 31.3 µM)
3 | O=C(/C=C/c1cn(-c2ccccc2)nc1-c1ccc(F)cc1)c1ccc(F)cc1 | 100 (≈ 259 µM) | 20 (≈ 51.8 µM) | 10 (≈ 25.9 µM) | 25 (≈ 64.7 µM) | 20 (≈ 51.8 µM) | 25 (≈ 64.7 µM) | 6.25 (≈ 16.2 µM) | 20 (≈ 51.8 µM)
4 | O=C(/C=C/c1cn(-c2ccccc2)nc1-c1ccc(F)cc1)c1ccc(Br)cc1 | 10 (≈ 22.4 µM) | > 100 | 20 (≈ 44.7 µM) | 20 (≈ 44.7 µM) | > 100 | 50 (≈ 112 µM) | 25 (≈ 55.9 µM) | 20 (≈ 44.7 µM)
5 | Fc1ccc(-c2nn(-c3ccccc3)cc2C2=NNC(c3ccc(Cl)cc3)C2)cc1 (configuration not stated) | 100 (≈ 240 µM) | 50 (≈ 120 µM) | 20 (≈ 48 µM) | 25 (≈ 60 µM) | 50 (≈ 120 µM) | 6.25 (≈ 15 µM) | 20 (≈ 48 µM) | 25 (≈ 60 µM)
6 | CC1(C)S[C@@H]2[C@H](NC(=O)[C@H](N)c3ccccc3)C(=O)N2[C@H]1C(=O)O [AMPICILLIN] |  |  | 100 (≈ 286 µM) | 100 (≈ 286 µM) |  |  | 250 (≈ 715 µM) | 100 (≈ 286 µM)
7 | O=C(N[C@H](CO)[C@H](O)c1ccc([N+](=O)[O-])cc1)C(Cl)Cl [CHLORAMPHENICOL] |  |  | 50 (≈ 155 µM) | 50 (≈ 155 µM) |  |  | 50 (≈ 155 µM) | 50 (≈ 155 µM)
8 | Cc1ccc(C2CC(c3cn(-c4ccccc4)nc3-c3ccc(F)cc3)=NN2)cc1 (configuration not stated) | 25 (≈ 63.1 µM) | 100 (≈ 252 µM) | 10 (≈ 25.2 µM) | 50 (≈ 126 µM) | 100 (≈ 252 µM) | 10 (≈ 25.2 µM) | 12.5 (≈ 31.5 µM) | 50 (≈ 126 µM)
9 | Fc1ccc(-c2nn(-c3ccccc3)cc2C2=NNC(c3ccccc3)C2)cc1 (configuration not stated) | 50 (≈ 131 µM) | 50 (≈ 131 µM) | 50 (≈ 131 µM) | 10 (≈ 26.1 µM) | 50 (≈ 131 µM) | 25 (≈ 65.4 µM) | 50 (≈ 131 µM) | 20 (≈ 52.3 µM)
10 | NYSTATIN | 100 | 100 |  |  | 100 |  |  | 
11 | O=C(/C=C/c1cn(-c2ccccc2)nc1-c1ccc(F)cc1)c1ccccc1 | 25 (≈ 67.9 µM) | 50 (≈ 136 µM) | 12.5 (≈ 33.9 µM) | 20 (≈ 54.3 µM) | 50 (≈ 136 µM) | 50 (≈ 136 µM) | 10 (≈ 27.1 µM) | 25 (≈ 67.9 µM)
12 | O=C(/C=C/c1cn(-c2ccccc2)nc1-c1ccc(F)cc1)c1ccc(Cl)cc1 | 100 (≈ 248 µM) | > 100 | 20 (≈ 49.6 µM) | 6.25 (≈ 15.5 µM) | > 100 | 10 (≈ 24.8 µM) | 25 (≈ 62.1 µM) | 12.5 (≈ 31 µM)
13 | GENTAMICIN |  |  | 0.5 | 0.05 |  |  | 0.25 | 1
14 | Cc1ccc(C(=O)/C=C/c2cn(-c3ccccc3)nc2-c2ccc(F)cc2)cc1 | 50 (≈ 131 µM) | 100 (≈ 261 µM) | 25 (≈ 65.4 µM) | 12.5 (≈ 32.7 µM) | 100 (≈ 261 µM) | 6.25 (≈ 16.3 µM) | 20 (≈ 52.3 µM) | 20 (≈ 52.3 µM)
15 | O=C(O)c1cn(C2CC2)c2cc(N3CCNCC3)c(F)cc2c1=O [CIPROFLOXACIN] |  |  | 50 (≈ 151 µM) | 25 (≈ 75.4 µM) |  |  | 50 (≈ 151 µM) | 25 (≈ 75.4 µM)
16 | Fc1ccc(-c2nn(-c3ccccc3)cc2C2=NNC(c3ccc(F)cc3)C2)cc1 (configuration not stated) | 20 (≈ 49.9 µM) | 50 (≈ 125 µM) | 25 (≈ 62.4 µM) | 20 (≈ 49.9 µM) | 50 (≈ 125 µM) | 25 (≈ 62.4 µM) | 25 (≈ 62.4 µM) | 25 (≈ 62.4 µM)
17 | NNC(=O)c1ccncc1 [ISONIAZID] |  |  |  |  |  | 0.2 (≈ 1.46 µM) |  | 
18 | COC1=CC(=O)C[C@@H](C)[C@]12Oc1c(Cl)c(OC)cc(OC)c1C2=O [GRISEOFULVIN] | 500 (≈ 1420 µM) | 100 (≈ 283 µM) |  |  | 100 (≈ 283 µM) |  |  | 
